Screening data: PubChem BioAssay, several laboratories
Measles CPE: compounds protecting cells from measles virus cytopathic effect, primary screen, measles RdRp inhibitor project, single point, MLSMR library, absorbance; Measles virus-infected cells, CPE protection; protection (pct of control), % at 4 µM; 140,000 tested, 1.5% active; AID 841, 2007; in the data active = protection mostly above about 24%, no sharp cut-off; inactive = mostly below about 26%
DAT uptake mod: changed hDAT dopamine uptake under cocaine IC80, either direction, primary screen, cocaine antagonist project, cell-based, LLC-PK1 hDAT, [14C]-dopamine uptake, MLSMR. Sodium-dependent dopamine transporter (Homo sapiens), Q01959. LLC-PK1 hDAT cells, [14C]-dopamine uptake with cocaine IC80; actives deviate in either direction. B-score at 10 µM. 110,000 tested, 1.3% active. AID 449768, 2010;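 active = Z score or B-score, a plate-position-corrected score, falls beyond the plate's 99.7% confidence bounds, in either direction; inactive = both scores lie inside the 99.7% bounds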;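 note: scored against the spread of the other compound wells on the same plate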
Target sequence (Q01959 whole entry, looked up): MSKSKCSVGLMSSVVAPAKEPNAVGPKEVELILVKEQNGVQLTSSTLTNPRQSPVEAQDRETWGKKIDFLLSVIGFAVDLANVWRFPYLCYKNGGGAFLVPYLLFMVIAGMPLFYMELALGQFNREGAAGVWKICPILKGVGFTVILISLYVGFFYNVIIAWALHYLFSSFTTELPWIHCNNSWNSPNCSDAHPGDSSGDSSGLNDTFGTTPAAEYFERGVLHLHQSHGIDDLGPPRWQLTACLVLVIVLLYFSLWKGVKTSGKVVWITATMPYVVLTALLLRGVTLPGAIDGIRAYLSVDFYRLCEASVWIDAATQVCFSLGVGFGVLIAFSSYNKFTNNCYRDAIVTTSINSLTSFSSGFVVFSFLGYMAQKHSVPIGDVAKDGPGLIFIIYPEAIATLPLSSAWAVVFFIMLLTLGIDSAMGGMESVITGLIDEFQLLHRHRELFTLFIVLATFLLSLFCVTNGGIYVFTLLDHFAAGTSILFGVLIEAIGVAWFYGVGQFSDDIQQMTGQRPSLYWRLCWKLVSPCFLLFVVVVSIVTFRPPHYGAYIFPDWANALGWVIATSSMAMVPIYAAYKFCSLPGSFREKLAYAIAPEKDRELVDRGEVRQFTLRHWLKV
RAM inhibit: inhibitors of the yeast RAM network, primary screen, dse1pr::URA3 reporter, 5-FOA selection; S. cerevisiae dse1pr::URA3 reporter, 5-FOA growth OD615, 2 d; analog-sensitive cbk1-as2 kinase mutant strain; inhibition, % at 50 µM; 190,000 tested, 1.8% active; AID 868, 2007;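 active = inhibition above a set limit, 3 SD over mean compound inhibition, cut at about 8.4% in these data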;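 note: 0% = DMSO-only wells with no growth and 100% = 10 µM 1-NA-PP1 full growth; inhibition rescues growth on 5-FOA so higher OD means more RAM inhibition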
WT yeast gro inh: growth inhibition of WT strain, primary screen, mitochondrial fusion inhibitor project, WT and mutant strains, chemical genetic. mitochondrial fusion phenotypic screen. inhibition, % at 10 µM. 190,000 tested, 2.1% active. AID 1362, 2008; in the data active = inhibition above about 58%; tested in S. cerevisiae
Yeast growth inh: growth inhibitors of yeast BB579 in restrictive medium, primary screen, yeast lifespan-shortening project, S. cerevisiae | OD615, 48 h | inhibition, % at 10 µM | AID 804, 2007 | 140,000 tested, 0.51% active;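 active = inhibition above a set limit, 3 SD over the mean compound inhibition, cut at about 44% in these data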
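Assay system: S. cerevisiae DeaD strain BB579 yeast. Medium: CSMM-D restrictive synthetic medium containing dextrose (glucose). Times: 4 h cell preincubation, 48 h compound exposure, 30 °C humidified. Signal: OD615 turbidity measurement. Benchmarks: positive control amphotericin B 10 µg/mL.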
Yeast lifespan up: compounds extending yeast replicative lifespan, primary screen, S. cerevisiae, OD615 | S. cerevisiae growth with nicotinamide; deaD strain in restrictive glucose medium | inhibition of the nicotinamide effect, % at 10 µM | 130,000 tested, 0.68% active | AID 775, 2007;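 active = inhibition above a set limit, placed 3 SD over the median of all compounds, cut at about 26% in these data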;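 note: 0% = nicotinamide-treated wells and 100% = cells grown without nicotinamide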
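Measured by: optical density (absorbance) at 615 nm; System: modified budding yeast, DeaD strain; Medium: restrictive CSMM-D dextrose medium; Timing: 4 h preincubation then 48 h treatment at 30 °C.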
* marks the source's active call; other numbers are inactive results; nt = no result given. Shown are actives, neighbours in structure and some others; about 6.1% of the full set was active somewhere.

SMILES	Measles CPE	DAT uptake mod	RAM inhibit	WT yeast gro inh	Yeast growth inh	Yeast lifespan up
C/C(=N\Nc1nc(N2CCCCC2)nc(N2CCOCC2)n1)c1cccs1	nt	nt	3	-3	nt	nt
Cc1ccc(C(C2=C(O)CC(C)(C)CC2=O)C2C(=O)CC(C)(C)CC2=O)s1 (stereo unspecified)	7	-0.21	-1	7	12	25
CCCc1[nH]n(-c2ccc(F)cc2)c(=O)c1C=Nc1ccc(C)cc1	6	nt	8	-13	-46	9
COc1ccc(C(=O)OCCOc2ccccc2C(C)=O)c(O)c1	nt	nt	11*	31	nt	nt
COc1ccc(NC(=O)c2ccc(Cl)c(S(=O)(=O)N3CCc4ccccc4C3)c2)cn1	7	-0.8	5	58*	-83	-6
O=C(c1ccccc1-c1ncc[nH]1)N1CCc2c([nH]c3ccccc23)C1c1ccccn1 (stereo unspecified)	nt	nt	2	10	nt	nt
Nc1c2c(nc3sc4c(c13)CCCCC4)CCCCC2	49*	nt	3	41	-17	2
S=C(NCc1ccccc1)NCc1ccccc1	14	-0.99	-2	14	-27	-9
CCc1ccc(N(C(=O)c2csnn2)C(C(=O)NC(C)(C)CC)c2cccnc2)cc1 (stereo unspecified)	nt	nt	1	3	nt	nt
COc1cc(C(=O)OCC(=O)NC(=O)C2CCCCC2)ccc1OC(F)F	nt	nt	0	-13	nt	nt
c1ccc(CSc2ccc(-c3ccco3)nn2)cc1	6	nt	3	4	-14	-8
CCCCCCn1c(N2CCN(c3ccccc3)CC2)nc2c1c(=O)n(C)c(=O)n2C	3	-0.28	5	66*	-41	1
CCC1=NN(C(=O)Cc2ccc(OC)c(OC)c2)C(O)(C(F)(F)F)C1 (stereo unspecified)	18	nt	-2	-10	-11	-13
COC(=O)c1ccc(C(=O)OC)c(NC(=O)C(C)C)c1	nt	nt	-1	7	nt	nt
O=C(N1CCN(c2ccccc2F)CC1)C12CC3CC(CC(C3)C1)C2	2	1.3	6	2	-42	-1
COC(=O)C1=C[C@@H](C(=O)OC)[C@@H]2C3=C(C(=O)[C@]2(CC(C)C)NC(=O)c2ccccc2)[C@H](C)n2c(=O)n(-c4ccccc4)c(=O)n2[C@@H]3C1	nt	-2.5*	nt	nt	nt	nt
CCOC(=O)c1c(CSC(=N)N)n(-c2ccc(C)cc2)c2cc(Br)c(OC(C)=O)cc12	0	1.2	11*	3	-93	-8
NC(=O)COC(=O)CSc1cccc2cccc(Cl)c12	nt	nt	2	-10	nt	nt
Cc1sc(-n2c(C)cc(/C=C3\SC(=S)NC3=O)c2C)c(C#N)c1C	5	0.98	4	77*	-12	-9
Cc1ccccc1OC(=O)n1c(=S)oc2cc(Cl)ccc21	10	0.61	-1	20	-34	80*
CCCn1nnc(NC(=O)C(C)Oc2ccc(Cl)cc2Cl)n1 (stereo unspecified)	47*	-0.46	1	7	-5	-19
Clc1ccc(Cn2c(-c3cccnc3Cl)nc3ccccc32)c(Cl)c1	4	0.31	-1	9	-21	-16
Fc1ccc(NC(=S)Nc2ccccc2OC(F)F)cc1Cl	10	nt	3	62*	-15	-9
Cc1ccccc1OCC(=O)NNC(=O)CSc1nc(N)cc(N)n1	nt	nt	1	2	nt	nt
O=C1C2C3C=CC(C3)C2C(=O)N1/N=C/c1cc(Br)cc([N+](=O)[O-])c1O (stereo unspecified)	7	-2.8*	-1	0	36	-7
SMILES	Measles CPE	DAT uptake mod	RAM inhibit	WT yeast gro inh	Yeast growth inh	Yeast lifespan up
Cc1sc2cc3c(c(C(=O)c4ccccc4)[n+]2c1C)-c1cccc2cccc-3c12	9	nt	2	70*	-60	9
C=CCN(CC=C)c1ccc(N2C(=O)C3CCCCC3C2=O)cc1[N+](=O)[O-] (stereo unspecified)	nt	nt	9.0*	22	nt	nt
O=C1NC(=S)N/C1=C\c1ccc(N2CCOCC2)cc1	nt	nt	2	13	nt	nt
Cc1cccc(C)c1NC(=S)Nc1ccc(Cl)c(Cl)c1	nt	nt	0	80*	nt	nt
C=CCSc1nc(N)c(C#N)c(-c2ccc(C)cc2)c1C#N	32	-0.65	4	8	-48	-16
Cc1ccccc1C(=O)N/N=C/c1ccc([N+](=O)[O-])s1	44*	-0.55	1	12	-17	-4
c1ccc(-n2cnc3cc(NCc4cccs4)ccc32)cc1	10	-2.1	0	-3	-22	-20
N/C(Cc1ccc(Cl)cc1)=N\OC(=O)c1cccc2ccccc12	2	0.14	1	98*	99*	-11
Cc1c(O)nc(SCC(=O)Nc2ccc3c4c(cccc24)CC3)n(-c2ccc(F)cc2)c1=O	9	nt	9.2*	2	-36	-2
COc1ccc(S(=O)(=O)N2CCCCCC2)cc1N(C)S(=O)(=O)c1ccccc1	6	nt	10*	-2	0	6
CCC1(C)Cc2ccccc2-c2nc(NCCCO)n(-c3ccccc3)c(=O)c21 (stereo unspecified)	2	-0.0093	0	0	-19	-8
CC(C)(C)NS(=O)(=O)c1cnc(Cl)c(Cl)c1	5	-0.48	0	60*	35	7
COc1ccc(NC(=O)CSc2nnc(-c3ccccc3)n2Cc2ccco2)c(OC)c1	8	0.64	0	6	-62	-9
COc1cccc(NC(=O)c2ccc(NC(=O)C3CC(=O)OC34CCCCC4)cc2)c1 (stereo unspecified)	nt	nt	3	-6	nt	nt
O=C(COC(=O)CCC(NC(=O)OCc1ccccc1)C(=O)OCC(=O)Nc1ccccc1)Nc1ccccc1 (stereo unspecified)	2	nt	10*	-31	-8	-1
COc1ccc(OC)c(-c2csc(N(Cc3ccco3)C(=O)c3cccs3)n2)c1	19	0.0021	9.1*	3	-16	-9
O=C(c1cccc2ccccc12)C1CCCN(C(=O)c2ccc(N3CCOCC3)cc2)C1 (stereo unspecified)	nt	nt	1	11	nt	nt
Fc1ccc(NC(=S)Nc2ccccc2N2CCOCC2)cc1Cl	nt	nt	1	61*	nt	nt
COc1ccc2oc(=O)c(C(=O)N3CCN(c4ccccc4)CC3)cc2c1	4	3.4*	-1	52	-25	-9
O=C(OCCN(C1=NS(=O)(=O)c2ccccc21)c1ccccc1Cl)c1ccc(Cl)cc1	5	1.2	5	14	-21	0
COc1ccc(OC)c(NC(=O)CSc2ncnc3c2cnn3-c2ccccc2Cl)c1	5	-0.59	3	17	-50	nt
Cc1ccc(/C=N/NC(=O)c2ccc(C(=O)N/N=C/c3ccc(C)s3)o2)s1	5	-1.4	10*	20	-73	2
COc1ccc(CNC(=O)c2ccccc2C(=O)O)cc1	6	nt	1	-10	-42	2
CSC1=NCCN1S(=O)(=O)c1ccccc1	nt	nt	1	-13	nt	nt
